# Bioassay records (PubChem BioAssay)
# Rows were chosen to be rich in hits. Some 2.7% of all compounds tested hit in one or more screens of this group.
# PAFAH2 FP inh: inhibitors of human PAFAH2 | hit rate 0.99% among 340,000 | inhibition, % at 3.39 µM | AID 492956 | Q99487 | recombinant PAFAH2, FP-rhodamine activity probe, fluorescence polarization;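 active = inhibition above the mean over all tested compounds plus 3 SD, cut at about 30% in these data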;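 also: inhibitors block probe labeling of enzyme so polarization drops; 0% = enzyme with DMSO and 100% = wells lacking PAFAH2 protein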
# ARFGAP1 inhibitor: rat ARFGAP1 inhibition. Q62848. Arfgap1-stimulated ARF1 GTP hydrolysis, GDP FP detection. inhibition, % at 16.5 µM. hit rate 0.26% among 360,000;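 active = inhibition above a per-plate limit, mean inhibition of low control wells plus 3 SD, cut at about 25% in these data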;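 also: 0% = DMSO wells with enzyme and 100% = wells lacking Arfgap1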
# Target sequence (Q62848 1-136 limits assumed): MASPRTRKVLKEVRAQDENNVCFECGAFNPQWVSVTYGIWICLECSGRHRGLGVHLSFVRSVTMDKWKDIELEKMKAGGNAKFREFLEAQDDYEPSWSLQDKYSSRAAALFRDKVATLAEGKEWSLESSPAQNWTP
#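 Material: rat Arfgap1 catalytic domain, aa 1-136; also added: human ARF1(Δ1-17)-GTP substrate; compound dosing: one concentration, 16.5 µM, DMSO 1.26%; incubation: GTP hydrolysis reaction 2 h at 25 °C; measured by: Tracer-displacement fluorescence polarization with EDTA stop, 620/688 nm; evaluation: % inhibition from polarization; repeats: one replicate per compound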
# ASAP1 inh: ASAP1 ArfGAP inhibition. Q9ULH1. ASAP1-stimulated ARF1 GTP hydrolysis, GDP FP detection. inhibition, % at 16.5 µM. hit rate 0.19% among 360,000; in the data active = inhibition above about 25%;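 also: 0% = vehicle with enzyme and substrate and 100% = no enzyme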
# PAFAH1B2 FP inh: blocks human PAF acetylhydrolase 1b catalytic subunit 2; AID 492953; P68402; recombinant PAFAH1B2, FP-rhodamine activity probe, fluorescence polarization; inhibition, % at 3.39 µM; hit rate 1.2% among 340,000;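 active = inhibition above the mean of all tested compounds plus 3 SD, cut at about 24% in these data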;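 also: 0% = enzyme with DMSO and 100% = wells lacking PAFAH1B2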
# Target sequence (P68402 whole entry, looked up): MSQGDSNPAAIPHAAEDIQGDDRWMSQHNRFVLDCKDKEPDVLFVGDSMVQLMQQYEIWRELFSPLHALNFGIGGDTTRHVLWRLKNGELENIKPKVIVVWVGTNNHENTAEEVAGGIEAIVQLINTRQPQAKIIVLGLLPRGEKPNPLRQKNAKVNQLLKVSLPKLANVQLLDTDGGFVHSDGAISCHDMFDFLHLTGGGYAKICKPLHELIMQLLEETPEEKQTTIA
# PAFAH1B3 inh: blocks human PAF acetylhydrolase 1B catalytic subunit 3; inhibition, % at 3.39 µM; recombinant PAFAH1B3, FP-rhodamine probe, fluorescence polarization; AID 492972; Q15102; hit rate 0.28% among 340,000;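 active = inhibition above the screen-wide average of all tested compounds plus 3 SD, cut at about 25% in these data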;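 also: 0% = enzyme with DMSO only and 100% = wells lacking PAFAH1B3 protein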
# Target sequence (Q15102 whole entry, looked up): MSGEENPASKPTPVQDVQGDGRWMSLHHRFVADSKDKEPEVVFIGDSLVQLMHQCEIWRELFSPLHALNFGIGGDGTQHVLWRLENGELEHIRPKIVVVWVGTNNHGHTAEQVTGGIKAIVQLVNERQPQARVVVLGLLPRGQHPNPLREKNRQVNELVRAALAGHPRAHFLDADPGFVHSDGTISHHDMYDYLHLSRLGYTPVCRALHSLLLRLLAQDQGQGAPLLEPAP
# pPAFAH FP inh: pPAFAH (human) enzyme inhibition; Q13093; recombinant pPAFAH, FP-rhodamine probe fluorescence polarization; inhibition, % at 3.39 µM; hit rate 1.5% among 330,000; AID 463082;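 active = inhibition above the mean inhibition across the screen plus 3 SD, cut at about 25% in these data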;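 also: inhibitors block binding of the rhodamine activity-based probe so polarization drops; 0% = enzyme with DMSO and 100% = wells lacking pPAFAH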
# * = called active by the depositor; / = no result shown.
SMILES,PAFAH2 FP inh,ARFGAP1 inhibitor,ASAP1 inh,PAFAH1B2 FP inh,PAFAH1B3 inh,pPAFAH FP inh
O=C(/C=C/c1ccco1)c1ccc(NC(=O)C23CC4CC(CC(C4)C2)C3)cc1,-5,-4,0,2,-11,32*
CCOC(=O)C1=C(C)NC2=C(C(=O)c3ccccc32)C1c1ccc(O)cc1 (stereo not given),16,16,18,6,13,32*
O=C(OCC(=O)C12CC3CC(CC(C3)C1)C2)c1ccc(O)cc1,84*,-6,13,26*,1,3
O=C(Nc1ccc([N+](=O)[O-])cc1Cl)c1cc(Cl)ccc1O,1,-6,-2,8,4,13
CCC(C)Nc1nc(-c2c[nH]c3ccccc23)cs1 (stereo not given),-7,32*,22,-3,7,8
Cc1ccc(S(=O)(=O)N2[C@@H](c3ccccc3)C(C(=O)O)=CC[C@H]2c2cccs2)cc1,3,2,-19,25*,1,3
NS(=O)(=O)c1ccc(NC(=O)C2(c3ccccc3)CCCC2)cc1,0,8,-10,27*,10,0
Cc1cc(C)c(-n2c(O)c(C=NCCN3CCOCC3)c(=O)[nH]c2=O)c(C)c1,-3,2,-7,5,3,3
Nc1ncnc2c1C1(CCCCC1)Cc1ccccc1-2,3,7,1,20,5,5
CCO/C=C1/C(=O)N(Cc2ccccc2)C(=O)c2ccccc21,4,18,31*,5,13,2
Cc1ccc(-n2c(-c3ccco3)n[nH]c2=S)cc1,2,-3,-9,0,0,-1
CCOC(=O)c1c(NC(=O)CSc2nnc(CNc3ccc(OC)cc3)n2C)sc(C)c1C,8,-5,-12,26*,8,4
Cc1cc(=O)[nH]c(SCC(=O)O)c1C#N,7,-2,5,4,1,0
C[C@H]1CN([C@@H](C)CO)C(=O)CCCn2nncc2CO[C@@H]1CN(C)CC1CC1,/,-6,-3,/,/,/
O=C(Cc1ccccc1)NCCn1ccc2ccccc21,-4,0,-6,3,-7,-2
CCn1c(CN2CCOCC2)nnc1SCC(=O)Nc1cccc(C)c1,-1,-4,-12,-1,3,5
CC(CCc1ccccc1)NC(=O)COC(=O)c1cccn1C (stereo not given),21,-2,8,3,3,6
O=c1ccc2ccc(Oc3ccc([N+](=O)[O-])cc3Cl)cc2o1,1,8,-19,1,4,30*
CC12CC3CC(C)(C1)CC(C(=O)Nc1nncs1)(C3)C2,-8,-7,0,28*,-1,3
CCCc1cc(=O)[nH]c(SCC(=O)Nc2cc(S(=O)(=O)N3CCCCC3)ccc2C)n1,-2,-10,9,24*,15,4
Cc1ccc(CSc2nnc(CNc3ccc(F)cc3)o2)cc1,6,-2,10,26*,2,9
CSc1nc(-c2ccc(F)cc2)cc(=O)[nH]1,3,0,0,5,-2,3
Cc1nnsc1C(=O)NC(C)C12CC3CC(CC(C3)C1)C2 (stereo not given),5,5,-8,29*,3,1
COc1ccc(NS(=O)(=O)c2cccc(C(=O)NNC(=O)c3ccc(O)c(Cl)c3)c2)cc1,1,-10,-11,1,6,10
COc1ccc(NS(=O)(=O)c2cccc(-c3nnc4n3CCCCC4)c2)cc1,5,-7,13,0,3,29*
SMILES,PAFAH2 FP inh,ARFGAP1 inhibitor,ASAP1 inh,PAFAH1B2 FP inh,PAFAH1B3 inh,pPAFAH FP inh
Cc1ccccc1Cc1c(C)nc2c(C(=O)NCc3ccco3)cnn2c1C,-2,/,/,-2,-7,27*
CCNc1nc(NC(C)(C)C)nc(SC(C(C)=O)C(C)=O)n1,-12,-6,6,25*,1,-1
Oc1c(Br)cc(Br)cc1/C=N/Nc1ccc(Cl)nn1,29,-5,10,9,7,4
O=C(CC1CCCC1)Nc1ccc(Br)cc1,1,9,13,2,1,0
C[C@H](CO)N1C[C@H](C)[C@@H](CN(C)S(=O)(=O)c2cn(C)cn2)Oc2ncc(Br)cc2C1=O,/,5,-18,/,/,/
N=c1oc2ccc(Br)cc2cc1C(=O)NCc1ccccc1,0,9,-2,4,-2,5
Cc1ccc(CN2CC=CS2(=O)=O)cc1,/,11,13,/,/,/
C(=N\n1cnnc1)/c1cccc(OCCOc2ccccc2)c1,4,-1,7,28*,3,1
CN(C)c1cccc2c(S(=O)(=O)NCC3CCN(C(=O)C(=O)c4cccs4)CC3)cccc12,/,5,19,/,/,/
CCCC(=O)NC(c1cccs1)c1cc(Cl)c2cccnc2c1O (stereo not given),4,-6,-5,4,10,33*
CCOc1ccc(C2C3=C(CCCC3=O)Nc3ccc4ncccc4c32)cc1 (stereo not given),0,-1,-14,1,7,29*
Cc1ccc(N=Nc2ccc3ccccc3c2O)cc1,35*,9,-14,86*,52*,-1
NC(=NCCc1ccc(Cl)cc1)NS(=O)(=O)c1ccccc1,6,-13,-5,54*,6,1
N#Cc1c(-c2ccccc2)nc(SCC(=O)N(c2ccccc2)c2ccccc2)[nH]c1=O,-4,-18,5,39*,8,0
Cc1ccc(C)c(NC(=O)CSc2sc3c(O)cc(=O)[nH]c3c2C#N)c1,18,5,0,4,10,18
CC(=O)c1sc2nc(-c3cccs3)ccc2c1N,5,8,-9,8,7,4
COC(=O)c1cc2c(c3c4ccccc4n(S(=O)(=O)c4ccccc4)c13)C(=O)N(Cc1ccc(N(C)C)cc1)C2,/,17,-2,/,/,/
CC(=O)Cc1nsc(NC(=O)c2ccc(-c3ccc(Cl)cc3Cl)o2)n1,1,14,0,4,3,1
O=C(NCCCN1CCCC1=O)c1cccc(NS(=O)(=O)c2ccccc2)c1,5,2,-11,6,7,8
O=C(O)c1ccc(CSCc2ccccc2Cl)o1,-1,-8,-12,30*,13,4
CC(NC(=O)COC(=O)C1=COCCO1)C12CC3CC(CC(C3)C1)C2 (stereo not given),52*,0,1,25*,-6,4
O=C(Nc1ccn(CCCNCc2ccccc2)c(=O)n1)OCc1ccccc1,9,15,2,6,7,/
CCCc1ccc(-c2cc(NC(=O)Cc3c(C)[nH]c4ccccc34)ccc2Nc2cccnc2)cc1,/,5,6,/,/,/
CN(c1ccc(Cl)cc1)S(=O)(=O)c1nnc(NC(=O)C(C)(C)C)s1,-2,2,-8,28*,9,/
